Each block holds one compound with its values, some of them ahead of it.
Assays:
[1] = Inhibition of HIV integrase expressed in Escherichia coli BL21; design: species or system Human immunodeficiency virus
Procedure, shortened: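 IN made in E. coli BL21(DE3) by IPTG induction. 600 nM IN stock in 10 mM HEPES pH 7.5, 10 mM MnCl2, 1 mM DTT, 10% glycerol, BSA, Brij-35, preincubated with compound or DMSO 10 min at room temperature. Reaction started with annealed 5'-biotin/3'-cy5 duplex (50 nM stock), 2 h at 37 °C. Product captured on streptavidin plate, washed with NaOH denaturing buffer, eluted in formamide, fluorescence read.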

[2] = test system: Human immunodeficiency virus 1; experiment: Antiviral activity against HIV1 by cell-based assay; format: functional, organism-based
Procedure, shortened: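 Cytoprotection assay: CEM-SS cells or human PBMCs mixed with HIV-1 strain IIIB or RF in presence of compound, 6 days. Virus pre-titered to give 70–95% loss of viability in virus-control wells; cell, toxicity and colorimetric controls included. Viability by MTS or XTT dye reduction; EC50 = concentration inhibiting virus replication by 50%.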

[3] = Inhibition of HIV reverse transcriptase; design: species or system Human immunodeficiency virus
Procedure, shortened: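 Scintillation proximity assay: beads carry a biotin-linked poly(A) template with oligo(T) primer. Reaction incubated 3 h at 37 °C, stopped with stop buffer, counted 1 min per sample on a beta counter; IC50 reported.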

SMILES: CC(C)Nc1cccnc1N1CCN(C(=O)c2cc3cccc(C(=O)/C=C(\O)C(=O)O)c3[nH]2)CC1
IC50 [1]: > 100 µM | EC50 [2]: > 10 µM | IC50 [3]: > 100 µM

SMILES: CC(C)Nc1cccnc1N1CCN(C(=O)c2[nH]c3c(C(=O)/C=C(\O)C(=O)O)cccc3c2Br)CC1
IC50 [1]: 75 µM | EC50 [2]: > 10 µM | IC50 [3]: > 100 µM

SMILES: CC(C)Nc1cccnc1N1CCN(C(=O)c2cc3cc(C(=O)/C=C(\O)C(=O)O)ccc3[nH]2)CC1
IC50 [1]: 11 µM | EC50 [2]: 0.52 µM | IC50 [3]: 0.0059 µM

SMILES: CC(C)Nc1cccnc1N1CCN(C(=O)c2cc3cc(NS(C)(=O)=O)ccc3[nH]2)CC1 [DELAVIRDINE]
IC50 [1]: > 100 µM | EC50 [2]: 0.021 µM | IC50 [3]: 0.036 µM

The next lines start with the values.

IC50 [1]: 3.9 µM | EC50 [2]: 0.79 µM | IC50 [3]: 0.12 µM
SMILES: CC(C)Nc1cccnc1N1CCN(C(=O)c2[nH]c3ccc(C(=O)/C=C(\O)C(=O)O)cc3c2Br)CC1

IC50 [1]: 4.7 µM | EC50 [2]: 0.98 µM | IC50 [3]: 1.1 µM
SMILES: CC(C)Nc1cccnc1N1CCN(C(=O)c2[nH]c3ccc(C(=O)/C=C(\O)C(=O)O)cc3c2Cl)CC1

IC50 [1]: > 100 µM | EC50 [2]: > 10 µM | IC50 [3]: > 100 µM
SMILES: CC(C)Nc1cccnc1N1CCN(C(=O)c2[nH]c3c(C(=O)/C=C(\O)C(=O)O)cccc3c2Cl)CC1
